# Test results from ChEMBL document CHEMBL4308900, “Synthesis and identification of 2,4-bisanilinopyrimidines bearing 2,2,6,6-tetramethylpiperidine-N-oxyl as potential Aurora A inhibitors” (Bioorg Med Chem, 2019).
# pIC50: −log10 of the molar value. The source made the active and inactive calls. The calls are words filed in the database; no cut-off is given here.
# Columns and labels:
# [1] = tested on: HeLa; test: Cell cycle arrest in human HeLa cells assessed as decrease in cyclin B1 protein expression up to 5 uM after 12 hrs by Western blot analysis; assay type: functional, cell-based
# Summary of the method: (§1)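 HeLa cells treated 12 h (0.1, 1, 5 μM for apoptosis proteins); lysed in Tris pH 7.5/NP-40/SDS buffer with protease inhibitors, equal protein on 10% SDS-PAGE, PVDF, 5% BSA block, primary antibodies overnight at 4 °C, β-actin loading control; mean ± SD.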
# [2] = tested on: HeLa; test: Induction of apoptosis in human HeLa cells assessed as viable cells at 0.1 uM after 12 hrs by Annexin V-FITC/propidium iodide staining-based flow cytometric analysis (reference value: 91.02%); assay type: functional; details: read-out: Activity
# [3] = target: T1, Aurora kinase B (Homo sapiens, UniProt Q96GD4); test: Inhibition of Aurora B phosphorylation at Thr232 residue in human HeLa cells after 12 hrs by Western blot analysis; assay type: cell-based
# Summary of the method: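 HeLa cells given 0, 1.25, 2.5 or 5.0 μM for 12 h; lysates in buffer with phosphatase and protease inhibitors, 10% SDS-PAGE western blot probed for phospho-Aurora A Thr288, phospho-Aurora B Thr232 and total Aurora A/B, β-actin loading control; band levels as mean ± SD versus control.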
# [4] = tested on: HeLa; test: Cell cycle arrest in human HeLa cells assessed as accumulation at G2/M phase at 5 uM after 12 hrs by propidium iodide staining-based flow cytometric analysis (reference value: 23.57%); assay type: functional
# Summary of the method: (§2)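 HeLa cells exposed 12 h to 1 or 5 μM compound diluted from DMSO (DMSO control), fixed, stained with propidium iodide; DNA content measured by flow cytometry and G1, S, G2/M fractions calculated from the DNA histogram.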
# [5] = tested on: HeLa; test: Induction of apoptosis in human HeLa cells assessed as upregulation of caspase-9 protein expression up to 5 uM after 12 hrs by Western blot analysis; assay type: functional, cell-based; summary of the method: as §1
# [6] = tested on: HeLa; test: Induction of apoptosis in human HeLa cells assessed as upregulation of Bad protein expression up to 5 uM after 12 hrs by Western blot analysis; assay type: functional, cell-based; summary of the method: as §1
# [7] = tested on: HeLa; test: Induction of apoptosis in human HeLa cells assessed as upregulation of Bax protein expression up to 5 uM after 12 hrs by Western blot analysis; assay type: functional, cell-based; summary of the method: as §1
# [8] = tested on: HeLa; test: Cell cycle arrest in human HeLa cells assessed as accumulation at G1 phase at 5 uM after 12 hrs by propidium iodide staining-based flow cytometric analysis (reference value: 70.68%); assay type: functional; summary of the method: as §2
# [9] = target: T2, Aurora kinase A (Homo sapiens) (UniProt O14965); test: Inhibition of Aurora A phosphorylation at Thr288 residue in human HeLa cells at <10 nM after 12 hrs by ELISA; assay type: cell-based
# T2 sequence (whole entry): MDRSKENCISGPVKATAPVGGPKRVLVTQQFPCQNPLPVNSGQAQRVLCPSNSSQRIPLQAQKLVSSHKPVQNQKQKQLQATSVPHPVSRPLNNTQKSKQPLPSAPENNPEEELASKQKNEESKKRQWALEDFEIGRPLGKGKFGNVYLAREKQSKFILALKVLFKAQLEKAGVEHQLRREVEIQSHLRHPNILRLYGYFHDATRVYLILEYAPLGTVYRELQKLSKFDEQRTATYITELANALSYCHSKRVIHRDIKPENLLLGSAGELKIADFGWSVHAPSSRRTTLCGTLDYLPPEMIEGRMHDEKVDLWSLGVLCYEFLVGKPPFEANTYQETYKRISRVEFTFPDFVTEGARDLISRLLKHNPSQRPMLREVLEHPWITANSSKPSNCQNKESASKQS
# Summary of the method: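 HeLa cells grown 12 h in 6-well dishes with compound diluted from DMSO at several concentrations; whole-cell lysate captured on anti-Aurora A or B antibody-coated wells, HRP-labelled detection, TMB substrate, stopped with sulphuric acid, absorbance at 450 nm.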
# [10] = tested on: HeLa; test: Induction of apoptosis in human HeLa cells assessed as viable cells at 5 uM after 12 hrs by Annexin V-FITC/propidium iodide staining-based flow cytometric analysis (reference value: 91.02%); assay type: functional; details: read-out: Activity
# [11] = tested on: HeLa; test: Cell cycle arrest in human HeLa cells assessed as decrease in accumulation at G1 phase after 12 hrs by propidium iodide staining-based flow cytometric analysis; assay type: functional; summary of the method: as §2
# [12] = tested on: HeLa; test: Induction of apoptosis in human HeLa cells assessed as viable cells at 1 uM after 12 hrs by Annexin V-FITC/propidium iodide staining-based flow cytometric analysis (reference value: 91.02%); assay type: functional; details: read-out: Activity
# [13] = tested on: HeLa; test: Induction of apoptosis in human HeLa cells assessed as upregulation of caspase-3 protein expression up to 5 uM after 12 hrs by Western blot analysis; assay type: functional, cell-based; summary of the method: as §1
# [14] = target: T3, Aurora kinase A (Homo sapiens, UniProt O14965); test: Inhibition of Aurora A (unknown origin) using kemptide acetate salt as substrate after 30 mins by kinase-Glo luminescence method
# T3 sequence (O14965 whole entry): T2 sequence (whole entry)
# [15] = tested on: HeLa; test: Induction of apoptosis in human HeLa cells assessed as necrotic cells at 0.1 uM after 12 hrs by Annexin V-FITC/propidium iodide staining-based flow cytometric analysis (reference value: 5.92%); assay type: functional
# [16] = tested on: HeLa; test: Cell cycle arrest in human HeLa cells assessed as accumulation at S phase at 5 uM after 12 hrs by propidium iodide staining-based flow cytometric analysis (reference value: 5.74%); assay type: functional; summary of the method: as §2
# [17] = tested on: HepG2; test: Antiproliferative activity against human HepG2 cells after 48 hrs by MTT assay; assay type: functional; details: HepG2, 48 h
# Summary of the method: (§3)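 MTT assay: cells attached 4–6 h at 37 °C, 5% CO2, then exposed 48 h to graded concentrations from DMSO stocks; 5 mg/mL MTT added for 4 h, formazan dissolved in DMSO, absorbance at 490 nm. GI50 from log plot of percent of control versus concentration; mean of three independent experiments.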
# [18] = tested on: HeLa; test: Cell cycle arrest in human HeLa cells assessed as decrease in cdc2 protein expression up to 5 uM after 12 hrs by Western blot analysis; assay type: functional, cell-based; summary of the method: as §1
# [19] = tested on: HeLa; test: Induction of apoptosis in human HeLa cells assessed as early apoptotic cells at 0.1 uM after 12 hrs by Annexin V-FITC/propidium iodide staining-based flow cytometric analysis (reference value: 0.75%); assay type: functional
# [20] = tested on: HeLa; test: Induction of apoptosis in human HeLa cells assessed as necrotic cells at 5 uM after 12 hrs by Annexin V-FITC/propidium iodide staining-based flow cytometric analysis (reference value: 5.92%); assay type: functional
# [21] = tested on: HeLa; test: Induction of apoptosis in human HeLa cells assessed as late apoptotic cells at 5 uM after 12 hrs by Annexin V-FITC/propidium iodide staining-based flow cytometric analysis (reference value: 2.32%); assay type: functional
# [22] = tested on: HeLa; test: Disruption of spindle formation in human HeLa cells assessed as formation of abnormal mitotic spindles at 0.1 to 1 uM after 24 hrs by DAPI staining based immunofluorescence microscopic analysis; assay type: functional, cell-based
# Summary of the method: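 HeLa cells on coverslips treated 24 h (0.1 or 1 μM; DMSO control); fixed in 4% paraformaldehyde, permeabilised in 0.1% Triton X-100 with 2% BSA, anti-α-tubulin overnight at 4 °C, FITC secondary 2 h room temperature, DAPI for DNA; confocal imaging.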
# [23] = tested on: A549; test: Antiproliferative activity against human A549 cells after 48 hrs by MTT assay; assay type: functional; details: A549, 48 h; summary of the method: as §3
# [24] = species on record: Homo sapiens; test: Selectivity ratio of IC50 for Aurora B in human HeLa cells to IC50 for Aurora A in human HeLa cells; assay type: cell-based
# [25] = target: T1, Aurora kinase B; test: Inhibition of Aurora B (unknown origin) using kemptide acetate salt as substrate after 30 mins by kinase-Glo luminescence method
# T1 sequence (Q96GD4 whole entry): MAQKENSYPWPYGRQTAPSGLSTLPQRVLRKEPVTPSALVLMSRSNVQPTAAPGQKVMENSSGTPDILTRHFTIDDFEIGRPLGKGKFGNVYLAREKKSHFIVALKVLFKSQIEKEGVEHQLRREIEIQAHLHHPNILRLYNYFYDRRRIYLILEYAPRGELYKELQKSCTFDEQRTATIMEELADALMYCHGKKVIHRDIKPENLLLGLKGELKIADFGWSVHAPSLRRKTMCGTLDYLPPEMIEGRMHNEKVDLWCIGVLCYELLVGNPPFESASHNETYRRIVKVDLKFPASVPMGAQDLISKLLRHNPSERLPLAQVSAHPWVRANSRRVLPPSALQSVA
smiles,measurement,setting,value
CC1(C)CC(NC(=O)c2ccc(Nc3ncc(F)c(Nc4ccc(C(=O)Nc5ccccc5Cl)cc4)n3)cc2)CC(C)(C)N1[O],Activity,[1],Active
same,viability at 0.1 µM,[2],90.3%
same,inhibition,[3],Dose-dependent effect
same,Activity,[4],60.33%
same,Activity,[5],Active
same,Activity,[6],Active
same,Activity,[7],Active
same,Activity,[8],39.67%
same,inhibition,[9],inactive
same,viability at 5 µM,[10],67.7%
same,Activity,[11],Dose-dependent effect
same,viability at 1 µM,[12],78.7%
same,Activity,[13],Active
same,pIC50,[14],10.22
same,Activity,[15],5.63%
same,Activity,[16],0%
same,GI50,[17],1200 nM
same,Activity,[18],Active
same,Activity,[19],1.12%
same,Activity,[20],10.75%
same,Activity,[21],16.66%
same,Activity,[22],Active
same,GI50,[23],1100 nM
same,Ratio IC50,[24],67
same,pIC50,[25],8.59
